Experimental data gathered from unrelated publications.
Target: cAMP-dependent protein kinase catalytic subunit alpha (PRKACA, Homo sapiens, UniProt P17612)

Compound | test | setting | quantity | result
CN(c1nccc(-c2cnn3ncccc23)n1)C1CC1 | cell-free assay | 1 µM | remaining signal | 100%
CC(C)(O)[C@H]1CC[C@H](Nc2ccc3ncc(-c4cccc(C(F)(F)F)c4)n3n2)CC1 | enzyme activity, inhibitor | 1 µM | remaining activity | 99.4%
Nc1nc(NC2CCCCC2)sc1C(=O)c1ccccc1 | enzyme activity, inhibitor | 10 µM | remaining activity | 97%
O=C(Nc1cnn(-c2csc(C(=O)NC3COC3)c2)c1)Nc1c(F)cccc1Cl | enzyme activity, inhibitor | 5 µM | remaining activity | 108%
Cn1c2c(c3ccccc31)C(C#N)C(C)(C)NC2=O (stereo not drawn) | thermal stability, DSF | 10 µM | ΔTm | 0.2 °C
Cc1ccc(NC(=O)c2ccc(CN3CCN(C)CC3)cc2)cc1Nc1nccc(-c2cccnc2)n1 | enzyme activity, inhibitor | 0.5 µM | activity vs control | 95.4%
Cc1sc(C(=O)NC2COC2)cc1-n1cc(NC(=O)Nc2c(F)cccc2Cl)cn1 | enzyme activity, inhibitor | 10 µM | remaining activity | 94.5%
FC(F)(F)Oc1cccc(-c2cnc3ccc(-c4ccncc4)nn23)c1 | enzyme activity, inhibitor, radiometric | 1 µM | activity vs control | 95%
FC(F)c1nc2ccccc2n1-c1nc(N2CCOCC2)nc(N2CCOCC2)n1 | enzyme activity, inhibitor | 10 µM | remaining activity | 76%
COc1cc2ncnc(Nc3ccc(Oc4ccccc4)cc3C)c2cc1OC | enzyme activity, inhibitor | 1 µM | inhibition | 3%
CCOC(=O)c1cc2cc(-c3cc(C(=O)NCc4ccc(C(=O)O)cc4)nn3C)ccc2[nH]1 | cell-free assay, competition with immobilised ligand | 0.1 µM | remaining binding | 85%
CCN(CC)CCNC(=O)c1c(C)[nH]c(/C=C2\C(=O)Nc3ccc(F)cc32)c1C | enzyme activity, inhibitor | 0.3 µM | inhibition | 11%
Cc1ccc(-n2nc(C(C)(C)C)cc2NC(=O)Nc2ccc(OCCN3CCOCC3)c3ccccc23)cc1 | enzyme activity, inhibitor | 10 µM | inhibition | 6%
CC(C)c1ccc(NC(=O)c2cccs2)c(-c2nc3ccccc3[nH]c2=O)c1 | enzyme activity, inhibitor | 1 µM | activity vs control | 108%
Cc1cc(-n2nc(Cc3cc(F)cc(C(F)(F)F)c3)nc2C)ccc1C(N)=O | cell-free assay, competition with immobilised ligand | 1 µM | remaining binding | 100%
CS(=O)(=O)Nc1cccc(-c2csc(NC(=O)CSc3nc4nccnc4c(=O)n3CCc3ccccc3)n2)c1 | enzyme activity, inhibitor | 10 µM | inhibition | 5%
Cn1c2c(c3ccc(Cl)c(Cl)c31)C(C#N)C1(CCNCC1)NC2=O (racemic) | thermal stability, DSF | 10 µM | ΔTm | 3.3 °C
N#CCCc1ccc2c(c1)-c1[nH]c3ccc([N+](=O)[O-])cc3c1CC(=O)N2 | cell-free assay | 0.5 µM | remaining signal | 87.6%
Cc1ccc(Nc2nccc(N(C)c3ccc4c(C)n(C)nc4c3)n2)cc1S(N)(=O)=O | enzyme activity, inhibitor | 0.3 µM | inhibition | 6%
Cn1c2c(c3ccc(Cl)c(Cl)c31)C(C#N)C(C)(C)NC2=O (stereo not drawn) | thermal stability, DSF | 10 µM | ΔTm | 0.4 °C
Cc1cnc(NC2CCOCC2)nc1-n1cnc(C(=O)NC(CN)c2cc(F)cc(Cl)c2)c1 (stereo not drawn) | enzyme activity, inhibitor, radiometric | 1 µM | remaining activity | 45%

Compound | test | setting | quantity | result
C=CC(=O)Nc1cc(Nc2nccc(Nc3cc(Cl)c(F)cc3C(C)(C)O)n2)c(OC)cc1N1CC[C@@H](N(C)C)C1 | enzyme activity, inhibitor | 1 µM | inhibition | 7%
O=C1NC(=O)c2cc(Nc3ccc(F)cc3)c(Nc3ccc(F)cc3)cc21 | cell-free assay, inhibitor | 0.5 µM | remaining signal | 94.5%
Cc1cc(NC(=O)c2cccc(S(F)(F)(F)(F)F)c2)cc(-n2ccn3nc(-c4cccnc4)cc23)c1 | cell-free assay, competition with immobilised ligand | 1 µM | remaining binding | 100%
Cn1c2c(c3ccc(Cl)c(Cl)c31)C(C#N)C1(CCOCC1)NC2=O (stereo not drawn) | thermal stability, DSF | 10 µM | ΔTm | 0.1 °C
CCCOc1ccc(OC)c(F)c1C(=O)c1ccc(C(=O)N[C@@H]2CNC[C@H]2NC(=O)c2ccc3[nH]ncc3c2)cc1 | enzyme activity, inhibitor | 10 µM | remaining activity | 1%
Cn1c2c(Cl)c(Cl)ccc2c2cc(N)[nH]c(=O)c21 | thermal stability, DSF | 10 µM | ΔTm | 0.1 °C
CNCc1ccccc1-c1csc([C@@H](C)Nc2nc(C)nc3cc(OC)c(OC)cc23)c1 | cell-free assay, competition with immobilised ligand | 1 µM | remaining binding | 100%
Cn1c(=O)n(-c2ccc(C(C)(C)C#N)cc2)c2c3cc(-c4cnc5ccccc5c4)ccc3ncc21 | enzyme activity, inhibitor | 10 µM | remaining activity | 82%
CN(C)C1CCN(CC#Cc2nn(C3CCCC3)c3nc(NCc4ccccc4)ncc23)C1 (stereo not drawn) | enzyme activity, inhibitor, FRET | 0.1 µM | inhibition | 3%
COc1cc(Nc2cnc(C#N)c(O[C@H](C)CN(C)C)n2)ncc1-c1cnn(C)c1 | enzyme activity, inhibitor, radiometric | 1 µM | remaining activity | 104%
CN1CC(Oc2cnc(C#N)cc2-c2ccn3nc(NC(=O)C4CC4)cc3c2)C1 | enzyme activity, inhibitor | 1 µM | inhibition | 7%
CS(=O)(=O)N1CCCC(NC(=O)[C@H](CCC2CCCCC2)NC(=O)c2ccc(CNC(=O)c3cnc4ccccn34)cc2)C1 (stereo partly drawn) | cell-free assay, competition with immobilised ligand | 0.1 µM | remaining binding | 100%
CCOc1cc(-c2nncn2C)ccc1Nc1ncc2cc(C)nc(NCC(C)(C)C)c2n1 | enzyme activity, inhibitor, FRET | 1 µM | inhibition | < 15%
CN(C)CCCn1cc(C2=C(c3c[nH]c4ccccc34)C(=O)NC2=O)c2ccccc21 | cell-free assay | 0.5 µM | remaining signal | 72%
CN(C)CC#Cc1ccc(OCCCc2sc(N3CCc4cccc(C(=O)Nc5nc6ccccc6s5)c4C3)nc2C(=O)O)c(F)c1 | cell-free assay, competition with immobilised ligand | 1 µM | remaining binding | 89%
CC(C)(C)c1nc(-c2cccc(NS(=O)(=O)c3c(F)cccc3F)c2F)c(-c2ccnc(N)n2)s1 | enzyme activity, inhibitor, radiometric | 1 µM | remaining activity | 95%
Cc1cc(NC(=O)c2cccc3cc(-c4cccc5[nH]nc(N)c45)ccc23)ccc1F | enzyme activity, inhibitor | 0.1 µM | activity vs control | 100%
O=C(NCCCC1CCCCC1)c1ccc(CNC(=O)c2cnn(-c3ccccc3)c2C(F)(F)F)cc1 | cell-free assay, competition with immobilised ligand | 0.1 µM | remaining binding | 100%
Cn1cnc(Br)c1C1=CN(c2ncnc3[nH]cnc23)CCS1 | enzyme activity, inhibitor, radiometric | 2 µM | inhibition | 90.2%
O=C(Nc1cccnn1)N1CCC(=Cc2cccc(Oc3ccc(C(F)(F)F)cn3)c2)CC1 | cell-free assay, competition with immobilised ligand | 1 µM | remaining binding | 100%
Cc1cnn2ncc(-c3ccnc(N(C)C)n3)c2c1 | cell-free assay | 1 µM | remaining signal | 100%
